Bridge positions count the residues as written; N and C are the ends. Square brackets hold non-standard residues; d marks the D form. Peptide text beside a SMILES is read from it. Cha = N[C@@H](CC1CCCCC1)C(=O)O; Mpa = O=C(O)CCS
Key:
[1] = target: Vasopressin V2 receptor (Homo sapiens, UniProt P30518); experiment: Binding affinity against human vasopressin V2 receptor was determined by using plasma membranes from CHO cells stably transfected with VP/OT receptors; format: cell membranes
Summary of the method: (§1)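 Competition binding on plasma membranes from stably transfected CHO cells (human receptors). Membranes (1–20 µg protein) incubated 60 min at 30 °C in 50 mM Tris-HCl pH 7.4, 3 mM MgCl2, 1 mg/mL BSA, leupeptine, 0.1 mM PMSF, with 0.5–3 nM [3H]AVP and increasing analogue; nonspecific binding with 1 µM AVP.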

[2] = target: Vasopressin V1a receptor (Homo sapiens, UniProt P37288); experiment: Binding affinity against human vasopressin V1a receptor was determined by using plasma membranes from CHO cells stably transfected with VP/OT receptors; format: cell membranes; summary of the method: as §1
Sequence of Vasopressin V1a receptor (P37288 whole entry): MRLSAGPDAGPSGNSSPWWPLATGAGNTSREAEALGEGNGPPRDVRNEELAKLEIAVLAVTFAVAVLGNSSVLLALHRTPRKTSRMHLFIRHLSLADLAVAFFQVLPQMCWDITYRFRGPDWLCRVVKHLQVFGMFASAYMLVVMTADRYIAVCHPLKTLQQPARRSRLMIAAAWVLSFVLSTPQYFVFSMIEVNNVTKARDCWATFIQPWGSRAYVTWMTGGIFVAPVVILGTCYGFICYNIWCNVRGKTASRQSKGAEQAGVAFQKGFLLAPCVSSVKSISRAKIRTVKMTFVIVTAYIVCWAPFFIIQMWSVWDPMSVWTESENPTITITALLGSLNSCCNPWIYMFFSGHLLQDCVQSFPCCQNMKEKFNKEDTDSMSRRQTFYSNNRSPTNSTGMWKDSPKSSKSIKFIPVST

Sequence of Vasopressin V2 receptor (P30518 whole entry): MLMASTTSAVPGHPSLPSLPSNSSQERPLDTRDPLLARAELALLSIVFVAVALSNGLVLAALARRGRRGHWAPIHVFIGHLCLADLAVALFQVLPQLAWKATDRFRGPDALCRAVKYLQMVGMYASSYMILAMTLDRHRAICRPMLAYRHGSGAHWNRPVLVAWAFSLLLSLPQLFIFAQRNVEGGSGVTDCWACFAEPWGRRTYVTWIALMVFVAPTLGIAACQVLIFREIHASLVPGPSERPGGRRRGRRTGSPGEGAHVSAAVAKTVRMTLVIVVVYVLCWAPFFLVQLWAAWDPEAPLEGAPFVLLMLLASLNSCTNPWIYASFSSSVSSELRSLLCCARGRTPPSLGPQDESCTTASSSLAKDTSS

SMILES	Ki [1] [nM]	Ki [2] [nM]
N=C(N)NCCC[C@@H]1NC(=O)[C@H](Cc2ccccc2)NC(=O)[C@H](Cc2ccc(O)cc2)NC(=O)CCSSC[C@@H](C(=O)N2CCC[C@H]2C(=O)N[C@@H](CCCN=C(N)N)C(=O)NCC(N)=O)NC(=O)[C@H](CC(N)=O)NC1=O (stereo in doubt)	131	54.2
NC(=O)CNC(=O)[C@H](CCCN=C(N)N)NC(=O)[C@@H]1CCCN1C(=O)[C@@H]1CSSCCC(=O)N[C@@H](Cc2ccc(O)cc2)C(=O)N[C@@H](Cc2ccccc2)C(=O)NCC(=O)N[C@@H](CC(N)=O)C(=O)N1	554	276
NC(=O)CNC(=O)[C@H](CCCN=C(N)N)NC(=O)[C@@H]1CCCN1C(=O)[C@@H]1CSSCCC(=O)N[C@@H](Cc2ccc(O)cc2)C(=O)N[C@@H](Cc2ccccc2)C(=O)N[C@@H](Cc2c[nH]c3ccccc23)C(=O)N[C@@H](CC(N)=O)C(=O)N1 (stereo in doubt)	80	75
CC[C@H](C)[C@@H]1NC(=O)[C@H](Cc2ccccc2)NC(=O)[C@H](Cc2ccc(O)cc2)NC(=O)CCSSC[C@@H](C(=O)N2CCC[C@H]2C(=O)N[C@@H](CCCN=C(N)N)C(=O)NCC(N)=O)NC(=O)[C@H](CC(N)=O)NC1=O	9.9	16.8
NC(=O)CNC(=O)[C@H](CCCN=C(N)N)NC(=O)[C@@H]1CCCN1C(=O)[C@@H]1CSSCCC(=O)N[C@@H](Cc2ccc(O)cc2)C(=O)N[C@@H](Cc2ccccc2)C(=O)N[C@@H](Cc2cccs2)C(=O)N[C@@H](CC(N)=O)C(=O)N1 (stereo in doubt)	4420	63.3
CC(C)[C@@H]1NC(=O)[C@H](Cc2ccccc2)NC(=O)[C@H](Cc2ccc(O)cc2)NC(=O)CCSSC[C@@H](C(=O)N2CCC[C@H]2C(=O)N[C@@H](CCCN=C(N)N)C(=O)NCC(N)=O)NC(=O)[C@H](CC(N)=O)NC1=O ([Mpa]YFVNCPRG-NH2; disulfide 1-6)	1.2	11.4
NC(=O)CNC(=O)[C@H](CCCN=C(N)N)NC(=O)[C@@H]1CCCN1C(=O)[C@@H]1CSSCCC(=O)N[C@@H](Cc2ccc(O)cc2)C(=O)N[C@@H](Cc2ccccc2)C(=O)N[C@@H](Cc2ccc(O)cc2)C(=O)N[C@@H](CC(N)=O)C(=O)N1 (stereo in doubt)	621	36.9
C[C@@H](O)[C@@H]1NC(=O)[C@H](Cc2ccccc2)NC(=O)[C@H](Cc2ccc(O)cc2)NC(=O)CCSSC[C@@H](C(=O)N2CCC[C@H]2C(=O)N[C@@H](CCCN=C(N)N)C(=O)NCC(N)=O)NC(=O)[C@H](CC(N)=O)NC1=O (stereo in doubt)	1.5	2.9
NC(=O)CNC(=O)[C@H](CCCN=C(N)N)NC(=O)[C@@H]1CCCN1C(=O)[C@@H]1CSSCCC(=O)N[C@@H](Cc2ccc(O)cc2)C(=O)N[C@@H](Cc2ccccc2)C(=O)N[C@@H](CCCCN=C(N)N)C(=O)N[C@@H](CC(N)=O)C(=O)N1 (stereo in doubt)	1390	48.2
NC(=O)CNC(=O)[C@H](CCCN=C(N)N)NC(=O)[C@@H]1CCCN1C(=O)[C@@H]1CSSCCC(=O)N[C@@H](Cc2ccc(O)cc2)C(=O)N[C@@H](Cc2ccccc2)C(=O)N[C@@H](CC2CCCCC2)C(=O)N[C@@H](CC(N)=O)C(=O)N1 ([Mpa]YF[Cha]NCPRG-NH2; disulfide 1-6)	750	151
NC(=O)CNC(=O)[C@H](CCCN=C(N)N)NC(=O)[C@@H]1CCCN1C(=O)[C@@H]1CSSCCC(=O)N[C@@H](Cc2ccc(O)cc2)C(=O)N[C@@H](Cc2ccccc2)C(=O)N[C@@H](Cc2ccccc2)C(=O)N[C@@H](CC(N)=O)C(=O)N1 (stereo in doubt)	1070	80

Now from value to compound:

Ki [1] [nM]	Ki [2] [nM]	SMILES
50	–	NC(=O)CNC(=O)[C@H](CCCN=C(N)N)NC(=O)[C@@H]1CCCN1C(=O)[C@@H]1CSSCCC(=O)N[C@@H](Cc2ccc(O)cc2)C(=O)N[C@@H](Cc2ccccc2)C(=O)N[C@@H](CC(N)=O)C(=O)N[C@@H](CC(N)=O)C(=O)N1 (stereo in doubt)
1090	436	NC(=O)CNC(=O)[C@H](CCCN=C(N)N)NC(=O)[C@@H]1CCCN1C(=O)[C@@H]1CSSCCC(=O)N[C@@H](Cc2ccc(O)cc2)C(=O)N[C@@H](Cc2ccccc2)C(=O)N[C@@H](CCC(=O)O)C(=O)N[C@@H](CC(N)=O)C(=O)N1 (stereo in doubt)
568	36.3	NCC[C@@H]1NC(=O)[C@H](Cc2ccccc2)NC(=O)[C@H](Cc2ccc(O)cc2)NC(=O)CCSSC[C@@H](C(=O)N2CCC[C@H]2C(=O)N[C@@H](CCCN=C(N)N)C(=O)NCC(N)=O)NC(=O)[C@H](CC(N)=O)NC1=O (stereo in doubt)
245	44.1	CC(C)C[C@@H]1NC(=O)[C@H](Cc2ccccc2)NC(=O)[C@H](Cc2ccc(O)cc2)NC(=O)CCSSC[C@@H](C(=O)N2CCC[C@H]2C(=O)N[C@@H](CCCN=C(N)N)C(=O)NCC(N)=O)NC(=O)[C@H](CC(N)=O)NC1=O
24.7	13	NC(=O)CNC(=O)[C@H](CCCN=C(N)N)NC(=O)[C@@H]1CCCN1C(=O)[C@@H]1CSSCCC(=O)N[C@@H](Cc2ccc(O)cc2)C(=O)N[C@@H](Cc2ccccc2)C(=O)N[C@@H](CO)C(=O)N[C@@H](CC(N)=O)C(=O)N1 (stereo in doubt)
13.7	21.8	C[C@@H]1NC(=O)[C@H](Cc2ccccc2)NC(=O)[C@H](Cc2ccc(O)cc2)NC(=O)CCSSC[C@@H](C(=O)N2CCC[C@H]2C(=O)N[C@@H](CCCN=C(N)N)C(=O)NCC(N)=O)NC(=O)[C@H](CC(N)=O)NC1=O
2.1	19.7	CC[C@@H]1NC(=O)[C@H](Cc2ccccc2)NC(=O)[C@H](Cc2ccc(O)cc2)NC(=O)CCSSC[C@@H](C(=O)N2CCC[C@H]2C(=O)N[C@@H](CCCN=C(N)N)C(=O)NCC(N)=O)NC(=O)[C@H](CC(N)=O)NC1=O (stereo in doubt)
1130	88	NCCC[C@@H]1NC(=O)[C@H](Cc2ccccc2)NC(=O)[C@H](Cc2ccc(O)cc2)NC(=O)CCSSC[C@@H](C(=O)N2CCC[C@H]2C(=O)N[C@@H](CCCN=C(N)N)C(=O)NCC(N)=O)NC(=O)[C@H](CC(N)=O)NC1=O (stereo in doubt)
11200	463	NCCCC[C@@H]1NC(=O)[C@H](Cc2ccccc2)NC(=O)[C@H](Cc2ccc(O)cc2)NC(=O)CCSSC[C@@H](C(=O)N2CCC[C@H]2C(=O)N[C@@H](CCCN=C(N)N)C(=O)NCC(N)=O)NC(=O)[C@H](CC(N)=O)NC1=O (stereo in doubt)
24.1	22.5	CCC[C@@H]1NC(=O)[C@H](Cc2ccccc2)NC(=O)[C@H](Cc2ccc(O)cc2)NC(=O)CCSSC[C@@H](C(=O)N2CCC[C@H]2C(=O)N[C@@H](CCCN=C(N)N)C(=O)NCC(N)=O)NC(=O)[C@H](CC(N)=O)NC1=O (stereo in doubt)
36.8	19.7	NC[C@@H]1NC(=O)[C@H](Cc2ccccc2)NC(=O)[C@H](Cc2ccc(O)cc2)NC(=O)CCSSC[C@@H](C(=O)N2CCC[C@H]2C(=O)N[C@@H](CCCN=C(N)N)C(=O)NCC(N)=O)NC(=O)[C@H](CC(N)=O)NC1=O (stereo in doubt)
117	28.1	CCCC[C@@H]1NC(=O)[C@H](Cc2ccccc2)NC(=O)[C@H](Cc2ccc(O)cc2)NC(=O)CCSSC[C@@H](C(=O)N2CCC[C@H]2C(=O)N[C@@H](CCCN=C(N)N)C(=O)NCC(N)=O)NC(=O)[C@H](CC(N)=O)NC1=O (stereo in doubt)

From ChEMBL document CHEMBL1149164, “Design of potent and selective agonists for the human vasopressin V1b receptor based on modifications of [deamino-cys1]arginine vasopressin at position 4” (J Med Chem, 2004)
